Screens deposited in PubChem BioAssay by Johns Hopkins Ion Channel Center.
The list is not random: actives were taken first. Their share in the collection is about 2.3%.
TRPC4 act – opens the mouse TRPC4 cation channel; Q9QUQ5; HEK293 TRPC4beta/mu-opioid, Fluo4 calcium fluorescence; stronger effect = higher value; B-score at 10 µM; 0.49% of 310,000 active; AID 2237;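 active = B-score above 5 SD of library B-scores, and initial fluorescence ratio not above library mean plus 5 SD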;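 note: positive B-score marks a calcium rise read as TRPC4 activation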
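System: HEK293 cells stably co-expressing mouse TRPC4beta and mu-opioid receptor; Schedule: Fluo4 dye loading 45 min at room temperature, 110 s recording; Detection: Fluo4 fluorescence, kinetic; Evaluation: B-scored integrated calcium fluorescence ratio; Controls: buffer (low) and maximal DAMGO (high).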
TRPC4 block – inhibitors of mouse TRPC4 channel | Q9QUQ5 | HEK293 TRPC4beta/mu-opioid, DAMGO-evoked Fluo4 calcium flux; stronger effect = lower value | B-score at 10 µM | 0.39% of 300,000 active;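 active = B-score over 3 SD under the library average, no early fluorescence shift, positive overall ratio signal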
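System: stable TRPC4beta/mu-opioid receptor HEK293 cells; Dosing: single-point compound dosing; Measured by: Fluo4 Ca2+ flux fluorescence; Read-out basis: per-well B score of integrated baseline-normalized Fluo4 ratio.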
TRPC6 inh – blocks the mouse TRPC6 cation channel. Q61143. HEK293-TRPC6, membrane potential dye, ACh-evoked depolarization; stronger effect = lower value. B-score at 10 µM. 1.1% of 310,000 active;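 active = B-score under library mean minus 3 SD, initial fluorescence not abnormally high, positive integrated signal ratio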;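 note: B-score derived from integrated fluorescence ratio over the kinetic read; more negative B-score means stronger inhibition of depolarization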
TRPC6 act – activators of mouse TRPC6 channel. HEK293-TRPC6 membrane potential dye fluorescence; stronger effect = higher value. B-score at 10 µM. 0.13% of 310,000 active;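 active = B-score of the integrated fluorescence ratio above library mean plus 3 SD, and starting fluorescence ratio within library mean plus 5 SD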;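 note: higher score means more depolarization so channel activation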
TRPC4 PAM – allosterically enhances the mouse TRPC4 cation channel. HEK293 TRPC4beta/mu-opioid, DAMGO EC20, Fluo-4 Ca2+ flux; stronger effect = higher value. B-score at 10 µM. 0.42% of 310,000 active;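 active = B-score of calcium response area above 5 SD of library B-scores, with initial fluorescence ratio within 5 SD of library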;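 note: B-score of integrated fluorescence ratio over time as area under calcium response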
TRPC4 sel inh 2 – second selectivity test of TRPC6 inhibitors: effect on mouse TRPC4 | inhibition, % at 10 µM | shares compounds with TRPC6 inh | AID 2776 | 42% of 920 active | HEK293 TRPC4/MOR, membrane potential dye fluorescence; channel activated by saturating DAMGO dose;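 active = compounds whose fluorescence signal differed from control wells by over 3 SD, either direction, in both duplicate plates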
TRPC4 spec – tests whether TRPC6 inhibitors also affect mouse TRPC4; 61% of 920 active; activity change, negative = inhibition, % at 10 µM; shares compounds with TRPC6 inh; AID 2777; HEK293 TRPC4/mu-opioid, membrane potential fluorescence;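 active = rise or fall in signal beyond 3 SD of buffer-only wells in both replicate plates, either sign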;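 note: integrated kinetic ratio of fluorescence range over baseline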
HEK293 MPD ctr 2-1 – parental HEK293 nonspecific activity of TRPC6 inhibitors, second screen. shares compounds with TRPC6 inh. parental HEK293 membrane potential dye fluorescence; maximal acetylcholine challenge after compound addition. signal change vs control, % at 10 µM. 31% of 920 active;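 active = membrane potential signal moving either way by over 3 SD of the maximum-effect control, in both duplicate plates, meaning non-specific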
HEK293 MPD ctr-1 – parental HEK293 nonspecific activity of TRPC6 inhibitors; 60% of 920 active; membrane potential signal change, % at 10 µM; shares compounds with TRPC6 inh; AID 2780; parental HEK293 membrane potential dye fluorescence;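 active = membrane potential signal shifting up or down by more than 3 SD of buffer-only wells, on both duplicate plates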
HEK293 MPD ctr-2 – counter-screen for TRPC6 modulators: effect in parental HEK293 cells | 51% of 2,400 active | membrane potential dye fluorescence | membrane potential signal change, % at 10 µM | AID 488924 | shares compounds with TRPC6 inh;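 active = membrane potential signal moves up or down beyond 5 SD from buffer-only wells, on both duplicate plates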
HEK293 MPD ctr 2-2 – second counter-screen for TRPC6 modulators: effect in parental HEK293 cells; shares compounds with TRPC6 inh; inhibition, % at 10 µM; 14% of 2,400 active; AID 488926; membrane potential dye fluorescence; after compound, maximal acetylcholine stimulation;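 active = membrane potential signal drops by more than 5 SD from the mean control signal, in both duplicate plates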;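 note: plate controls were acetylcholine ECmax control wells for no effect and buffer only wells for full effect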
TRPC4/MOR mod – mouse TRPC4 off-target activity of TRPC6 modulators. AID 488927. percent change from control (negative = decrease, positive = increase), % at 10 µM. 69% of 2,400 active. shares compounds with TRPC6 inh. HEK293 TRPC4/mu-opioid, membrane potential fluorescence;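 active = membrane potential signal moved up or down beyond 5 SD of buffer control wells, in both duplicate plates, actives on both sides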;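 note: plate controls were assay buffer wells for no effect and DAMGO maximal-effect wells for full effect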
TRPC4/MOR inh 2 – second selectivity test of TRPC6 modulators against mouse TRPC4; AID 488928; HEK293 TRPC4/mu-opioid, membrane potential dye fluorescence; stimulated with maximal-effect DAMGO; shares compounds with TRPC6 inh; 55% of 2,400 active; inhibition, % at 10 µM;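 active = drop in membrane potential signal beyond 5 SD of the control wells in both duplicate plates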;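 note: TRPC4 counter screen for TRPC6 hits run under conditions tuned for TRPC6 not TRPC4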
TRPC6 block conf – mouse TRPC6 inhibitor confirmation; shares compounds with TRPC6 inh; HEK293-TRPC6, membrane potential dye, ACh-evoked depolarization; inhibition, % at 10 µM; 43% of 3,300 active; AID 488960;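 active = fluorescence ratio falls more than 5 SD below the full-stimulation control mean, in both duplicate runs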;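 note: integrated fluorescence ratio of peak minus minimum over baseline after agonist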
TRPC6 act conf – confirmation of mouse TRPC6 activators. HEK293-TRPC6 membrane potential dye fluorescence, FDSS. 11% of 2,800 active. shares compounds with TRPC6 inh. activation, % at 10 µM;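 active = ratio signal rise beyond 5 SD above unstimulated control wells' mean, seen in both duplicate runs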;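 note: plate controls were buffer EC0 wells for no effect and acetylcholine ECmax response for full effect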
Active calls of the source: *; i = inactive; nt = no result given.

SMILES	TRPC4 act	TRPC4 block	TRPC6 inh	TRPC6 act	TRPC4 PAM	HEK293 MPD ctr-2	HEK293 MPD ctr 2-2	TRPC4/MOR mod	TRPC4/MOR inh 2	TRPC6 block conf	TRPC6 act conf	others
CS(=O)(=O)N(CC(=O)Nc1ccccc1C(=O)N1CCCC1)c1ccccc1Br	i	i	i	i	i	nt	nt	nt	nt	nt	nt
CCOc1ccc(-n2nc3c(Cl)nnc(C)c3c2C)cc1	i	i	-6.7*	i	i	i	i	i	i	i	i
OCC[C@H]1C[C@@H](O)[C@H](O)[C@@]2(CCCCO2)O1	i	i	-7.4*	i	i	nt	nt	nt	nt	i	i	TRPC4 sel inh 2=i;TRPC4 spec=i;HEK293 MPD ctr 2-1=i;HEK293 MPD ctr-1=i
CCONc1ncnc2nonc12	i	i	i	i	i	nt	nt	nt	nt	nt	nt
CC(=O)Nc1ccc(N(C(=O)CNC(=O)c2ccco2)C(C(=O)NC2CCCC2)c2ccco2)cc1 (stereo not drawn)	i	i	i	i	i	nt	nt	nt	nt	nt	nt
CC(C)(C)C(=O)Nc1cc(NC(=O)C(C)(C)C)cc(C(=O)Nc2c[nH]c(=O)[nH]c2=O)c1	i	i	i	i	i	nt	nt	nt	nt	nt	nt
Cc1ccc2nc(N(CCCN(C)C)C(=O)c3ccc(S(=O)(=O)N(C)C)cc3)sc2c1	i	i	i	i	i	nt	nt	nt	nt	nt	nt
O=C(NCCCn1ccnc1)C1CC(c2ccccc2Cl)=NO1 (stereo not drawn)	i	i	i	i	i	nt	nt	nt	nt	nt	nt
CNC(=O)N(O)C1N(/N=C/c2ccc(C)cc2)C(=S)SC1(C)C (stereo not drawn)	i	i	i	i	i	nt	nt	nt	nt	nt	nt
CCCc1cc(=O)oc2c(C)c(OCC(=O)NCCCn3ccnc3)ccc12	i	i	-5.8*	i	i	-136%*	i	-20%*	i	i	i
CC[N+](C)(C)CCN(Cc1ccc(Cl)cc1)c1ccccn1	i	i	-6.4*	i	i	i	i	i	i	i	i
COc1ccc(-c2nc3cc(C)ccn3c2NCC2CCCO2)cc1OC (stereo not drawn)	i	i	-6.9*	i	i	-223%*	80%*	-38%*	44%*	56%*	i
CC(C)[C@H](NC(=O)c1ccccc1Cl)C(=O)NC1CCCCCC1	i	i	i	i	i	nt	nt	nt	nt	nt	nt
CN(C)CCCNc1cc(-c2ccccc2)nc2cc(-c3cccc(F)c3)nn12	i	i	-5.1*	i	i	i	i	-11%*	50%*	46%*	i
NC(=O)c1ccc(CN2CCc3ccccc3C2)cc1	i	i	i	i	i	nt	nt	nt	nt	nt	nt
Cc1cc(NCCNC2=CC(=O)CCC2)nc2ccccc12	i	i	-5.5*	i	i	-168%*	i	-27%*	31%*	i	i
